Measurements reported in ChEMBL document CHEMBL1123487, “Zwitterionic 3'-O-acyl derivatives of thymidine 5'-phosphate as potential sources of intracellular thymidine 5'-phosphate in cells in culture” (J Med Chem, 1986).
Where “and” joins values, the source holds several entries; their conditions need not be identical. Equal entries are not always repeated. Values belong to the compound of their own block, whether it stands above or below them.

Tests used:
[1] = Compound was evaluated for the Hydrolysis rate in aqueous 50 mM Potassium Phosphate; type: ADME; conditions: aqueous potassium phosphate buffer
Outline: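 5 mM ester in aqueous 50 mM potassium phosphate, pH 7.6, held at 37 °C. Release of free nucleotide followed by paper electrophoresis at pH 3.6 (thymidine release by silica TLC, UV inspection). log(residual ester) plotted against time; t1/2 read graphically from the linear pseudo-first-order plot.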

L929 [2] = test: Rate of incorporation of [3H]-dC into DNA in mouse L929 cells at 10e-4 concentration; units=cpm/hx 5*10e5 cells; type: functional
L929 [3] = test: Rate of incorporation of [3H]dC into DNA in mouse L929 cells at 10e-4 concentration; units=cpm/hx 5*10e5 cells; type: functional
LM [4] = test: Effect on DNA synthesis in mouse LM(TK-) cells blocked in DNA synthesis with Aminopterin at 10e-4 M; type: functional
Outline: (§1)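 LM(TK-) mouse fibroblasts, 5×10^5 or 1×10^6 per 6-cm dish, grown overnight in DMEM/10% FBS at 37 °C, 5% CO2. Blocked 3 h in medium with heat-inactivated serum, aminopterin 1 μg/mL, glycine and hypoxanthine 15 μg/mL each, no 5'-NH2-dT. Compounds diluted from 10 mM stocks in 50% ethanol-water; controls got vehicle. Recovery 2 h, then [3H]-dC 1 μCi/mL for 1–3 h. Cold 5% TCA-insoluble counts in duplicate; enhancement = rate with compound / rate in parallel controls.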

L929 [5] = test: Stimulation of DNA synthesis in L929 cells in the presence of 5'-NH2-dT; type: functional, Mus musculus
L929 [6] = test: Stimulation of DNA synthesis in L929 cells in the absence of 5'-NH2-dT; type: functional, Mus musculus
Outline: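 L929 cells blocked 3 h with aminopterin medium. 5'-NH2-dT (1.0 mM) was left out of the 2 h recovery medium that held the compound. Labelled with [3H]-dC 1 μCi/mL; TCA-insoluble incorporation (cpm/h per 5×10^5 cells) compared with parallel control cultures.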

LM [7] = test: Effect (10e-4 M) on DNA synthesis in mouse LM(TK-) cells blocked in DNA synthesis with Aminopterin; type: functional; outline: as §1
LM [8] = test: Effect (10e-3 M) on DNA synthesis in mouse LM(TK-) cells blocked in DNA synthesis with Aminopterin; type: functional; outline: as §1
LM [9] = test: Effect (10e-5 M) on DNA synthesis in mouse LM(TK-) cells blocked in DNA synthesis with Aminopterin; type: functional; outline: as §1
LM [10] = test: Effect (10e-6 M) on DNA synthesis in mouse LM(TK-) cells blocked in DNA synthesis with Aminopterin; type: functional
Outline: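 LM(TK-) fibroblasts seeded and cultured overnight. Blocked 3 h in heat-inactivated-serum medium with aminopterin 1 μg/mL, glycine and hypoxanthine 15 μg/mL, no 5'-NH2-dT. Compound diluted from 10 mM stock in 50% ethanol-water and applied 2 h. Then [3H]dC 1 μCi/mL; acid-insoluble radioactivity measured in duplicate. Effect expressed as incorporation rate relative to parallel vehicle controls.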

L929 [11] = test: Rate of incorporation of [3H]dC into DNA in mouse L929 cells at 10e-5 concentration; units=cpm/hx 5*10e5 cells; type: functional
Outline: (§2)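 L929 cells seeded at 5×10^5 or 1×10^6 per dish in DMEM/10% FBS, overnight at 37 °C, 5% CO2. Blocked 3 h in medium with heat-inactivated serum, aminopterin 1 μg/mL, glycine and hypoxanthine 15 μg/mL each, and 1.0 mM 5'-NH2-dT. Test agent in the same medium for 2 h, then 1 μCi/mL [3H]dC for 1–3 h. Cold 5% TCA-insoluble counts in duplicate, scaled to cell counts.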

L929 [12] = test: Rate of incorporation of [3H]dC into DNA in mouse L929 cells at 10e-6 concentration; units=cpm/hx 5*10e5 cells; type: functional; outline: as §2

- half-life [1]: 5.62 days
SMILES: CC(=O)O[C@H]1C[C@H](n2cc(C)c(=O)[nH]c2=O)O[C@@H]1CO

- half-life [1]: 1.17 days
SMILES: CCN(CC)CC[N+](CC)(CC)CCCC(=O)O[C@H]1C[C@H](n2cc(C)c(=O)[nH]c2=O)O[C@@H]1COP(=O)([O-])O

- half-life [1]: 3.08 days
SMILES: CCN(CC)CCC[N+](CC)(CC)CCCCC(=O)O[C@H]1C[C@H](n2cc(C)c(=O)[nH]c2=O)O[C@@H]1COP(=O)([O-])O
- Incorporation rate (L929 [2]): 605 c.p.m. hr-1 and 504 c.p.m. hr-1

SMILES: CCN(CC)CCCC[N+](CC)(CC)CCCCC(=O)O[C@H]1C[C@H](n2cc(C)c(=O)[nH]c2=O)O[C@@H]1COP(=O)([O-])O
- Incorporation rate (L929 [3]): 782 c.p.m. hr-1 and 821 c.p.m. hr-1

SMILES: CC[N+](CC)(CC)CC[N+](CC)(CC)CCCCC(=O)O[C@H]1C[C@H](n2cc(C)c(=O)[nH]c2=O)O[C@@H]1COP(=O)([O-])[O-]
- Incorporation rate (LM [4]): 171 c.p.m. hr-1
- Incorporation rate (L929 [5]): 808 c.p.m. hr-1
- Incorporation rate (L929 [2]): 673 c.p.m. hr-1 and 1103 c.p.m. hr-1
- Incorporation rate (L929 [6]): 5462 c.p.m. hr-1

- half-life [1]: 3 days
SMILES: CC[N+](CC)(CC)CCC[N+](CC)(CC)CCCCC(=O)O[C@H]1C[C@H](n2cc(C)c(=O)[nH]c2=O)O[C@@H]1COP(=O)([O-])[O-]

- half-life [1]: 3.54 days
SMILES: CC[N+](CC)(CC)CCCC[N+](CC)(CC)CCCCC(=O)O[C@H]1C[C@H](n2cc(C)c(=O)[nH]c2=O)O[C@@H]1COP(=O)([O-])[O-]
- Incorporation rate (LM [7]): 204 c.p.m. hr-1 and 147 c.p.m. hr-1
- Incorporation rate (L929 [5]): 1135 c.p.m. hr-1
- Incorporation rate (L929 [2]): 1356 c.p.m. hr-1 and 1299 c.p.m. hr-1
- Incorporation rate (L929 [6]): 7462 c.p.m. hr-1

- half-life [1]: 1.17 days
SMILES: CCN(CC)CC[N+](CC)(CC)CCCC(=O)O[C@H]1C[C@H](n2cc(C)c(=O)[nH]c2=O)O[C@@H]1CO.Cl.[Cl-]

- half-life [1]: 3.62 days
SMILES: CC[N+](CC)(CC)CCCC[N+](CC)(CC)CCCCC(=O)O[C@H]1C[C@H](n2cc(C)c(=O)[nH]c2=O)O[C@@H]1CO.[Cl-].[Cl-]

SMILES: Cc1cn([C@H]2C[C@H](O)[C@@H](CO)O2)c(=O)[nH]c1=O [DOXRIBTIMINE]
- Incorporation rate (LM [8]): 213 c.p.m. hr-1
- Incorporation rate (LM [7]): 228 c.p.m. hr-1 and 251 c.p.m. hr-1
- Incorporation rate (LM [9]): 204 c.p.m. hr-1
- Incorporation rate (LM [10]): 185 c.p.m. hr-1
- Incorporation rate (L929 [2]): 28200 c.p.m. hr-1
- Incorporation rate (L929 [11]): 2937 c.p.m. hr-1
- Incorporation rate (L929 [12]): 465 c.p.m. hr-1

SMILES: Cc1cn([C@H]2C[C@H](O)[C@@H](COP(=O)(O)O)O2)c(=O)[nH]c1=O [THYMIDINE MONOPHOSPHATE]
- Incorporation rate (LM [8]): 596 c.p.m. hr-1 and 668 c.p.m. hr-1 and 837 c.p.m. hr-1
- Incorporation rate (LM [7]): 381 c.p.m. hr-1 and 295 c.p.m. hr-1
- Incorporation rate (LM [9]): 323 c.p.m. hr-1 and 256 c.p.m. hr-1
